The text below walks through data of publication PMC6364161 (Journal of Veterinary Research, 2018).

The test system of series [1] is BALB/3T3 cells. Nature of the series: Neutral red uptake assay, BALB/3T3 cells. Particulars: NRU; for cell viability at low doses: BALB/3T3, 100, 200, and 400 μM; for cell viability: BALB/3T3, 100 to 1,400 μM, 24 h. Format: cell-based, Mouse. In a few lines:
(§1)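 Neutral red uptake, a measure of lysosomal activity. BALB/3T3 cells were grown in DMEM with 10% heat-inactivated calf serum and HepG2 cells in EMEM with 10% heat-inactivated FBS, both seeded at 2 × 10^5 cells/mL for 24 h. Cells were then exposed for 24 h to test compound at 100–1,400 μM, diluted in medium from a 10 mM PBS stock. Viability was measured spectrophotometrically against control cells, and IC50 was read from the dose-response curve. Six independent experiments, three wells per treatment.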

Series [2] has as its system HepG2 cells. Description: MTT reduction assay, HepG2 cells. The note with it: for cell viability at low doses / cell viability: MTT; for cell viability at low doses: HepG2, 100 and 200 μM; for cell viability: HepG2, 100 to 1,400 μM, 24 h, compared to control; for pIC50: MTT assay, HepG2, 24 h incubation. In kind it is cell-based, human. The essentials: (§2)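 Cells were plated at 2 × 10^5 cells/mL and cultured 24 h: BALB/3T3 in DMEM with 10% heat-inactivated calf serum, HepG2 in EMEM with 10% heat-inactivated FBS. Medium was then replaced with test compound at 100–1,400 μM, diluted from a 10 mM PBS stock, for 24 h. MTT reduction was read spectrophotometrically as viability relative to untreated control (100%), and IC50 was taken from the dose-response curve. Six independent experiments, triplicate wells.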
Background: Formazan colour is commonly taken as a measure of viable cells.

Series [3] relates to HepG2 cells. Nature of the series: LDH release assay, HepG2 cells. In kind it is cell-based, human. Particulars: for LDH leakage (membrane integrity): LDH release, HepG2, 100 to 1,400 μM, 24 h; for pIC50: LDH leakage assay, HepG2, 24 h incubation. In a few lines: (§3)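 Test compounds (10 mM stock in PBS) were diluted in complete medium: DMEM plus 10% heat-inactivated calf serum for BALB/3T3 cells, EMEM plus 10% heat-inactivated FBS for HepG2 cells. Cells were seeded at 2 × 10^5 cells/mL, grown 24 h, then exposed to 100–1,400 μM for 24 h at 37 °C, 5% CO2. Released LDH was taken as a percentage of total LDH absorbance, and IC50 was read from the dose-response curve. Six independent experiments, three wells each.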

Series [4] relates to BALB/3T3 cells. Nature of the series: MTT reduction assay, BALB/3T3 cells. Format: cell-based, Mouse. The note with it: for cell viability at low doses / cell viability: MTT; for cell viability at low doses: BALB/3T3, 100 and 200 μM; for cell viability: BALB/3T3, 100 to 1,400 μM, 24 h, compared to control. The essentials: as §2
The subject of series [5] is BALB/3T3 cells. Description: LDH release assay, BALB/3T3 cells. In kind it is cell-based, Mouse. Particulars: for LDH leakage (membrane integrity): LDH release, BALB/3T3, 100 to 1,400 μM, 24 h; for pIC50: LDH leakage assay, BALB/3T3, 24 h incubation. In a few lines:
as §3
On the technique in general: Release of lactate dehydrogenase indicates damage to the cell membrane.

Series [6] deals with HepG2 cells. Description: Neutral red uptake assay, HepG2 cells. Particulars: for cell viability at low doses / cell viability: NRU; for cell viability at low doses: HepG2, 100, 200, and 400 μM; for cell viability: HepG2, 100 to 1,400 μM, 24 h. In kind it is cell-based, human. The essentials:
as §1

The next series has as its system HK-2 cells. Particulars: MTT assay, 480 μM; cited from earlier work.

SMILES strings stand for the structures. pIC50: −log10 of the molar value.

With `O.O.O.O.O.O.[Cl-].[Cl-].[Cl-].[Fe+3]` [Iron chloride, FeCl3 × 6H2O], the “cell viability at low doses” value in the series with BALB/3T3 cells [1], in the series with HepG2 cells [2], in the series on BALB/3T3 cells [4] and in the series with HepG2 cells [6] was “increased” each time. Further, the cell viability entry in the series with BALB/3T3 cells [1], in the series with HepG2 cells [2], in the series with BALB/3T3 cells [4] and in the series with HepG2 cells [6] was “significantly decreased in a concentration-dependent manner” throughout. Also, the “LDH leakage (membrane integrity)” value in the series with HepG2 cells [3] and in the series on BALB/3T3 cells [5] was “increasingly significant LDH leakage” throughout.
Take `[Cl-].[Cl-].[Cl-].[Fe+3]` [Iron chloride, FeCl3 × 6H2O]: the pIC50 (as a rule, −log10 of the IC50, conventionally taken in molar units) is 2.89 in the series with HepG2 cells [2]; 3.05 in the series on HepG2 cells [3]; 3.26 in the series on BALB/3T3 cells [5]; 2.92 in the series on HepG2 cells [6] (NRU assay, HepG2, 24 h incubation).
`CC(=O)[O-].CC(=O)[O-].[Ni+2]` [Ni (II) acetate]: the cell viability result in the series on HK-2 cells was “less than 50%”.
Consider `[Cl][Ni][Cl]` [Nickel chloride, NiCl2], for which the “cell viability at low doses” value with BALB/3T3 cells [1], in the series with HepG2 cells [2], in the series on BALB/3T3 cells [4] and with HepG2 cells [6] was “increased” in each case. In addition, the cell viability entry in the series on BALB/3T3 cells [1], with HepG2 cells [2], in the series with BALB/3T3 cells [4] and in the series on HepG2 cells [6] was “significantly decreased in a concentration-dependent manner” each time. In addition, the pIC50 in the series on HepG2 cells [2] was 3.40; in the series on HepG2 cells [3], 3.10; with BALB/3T3 cells [4] (MTT assay, BALB/3T3, 24 h incubation), 3.15; in the series with BALB/3T3 cells [5], 3.52. For the same molecule, the “LDH leakage (membrane integrity)” value in the series on HepG2 cells [3] and with BALB/3T3 cells [5] was “increasingly significant LDH leakage” in each case.
